Rows were chosen to be rich in hits. Some 2% of all compounds tested hit in one or more screens of this group.
S100A4 MyoIIA – S100A4-myosin IIA interaction inhibition | 0.14% of 360,000 active | S100A4/TAMRA-MyoIIA peptide fluorescence polarization | inhibition, % at 10.7 µM | P26447;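 active = mean inhibition of at least 70% across replicates, with every replicate also reaching that level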
Target sequence (P26447 whole entry, looked up): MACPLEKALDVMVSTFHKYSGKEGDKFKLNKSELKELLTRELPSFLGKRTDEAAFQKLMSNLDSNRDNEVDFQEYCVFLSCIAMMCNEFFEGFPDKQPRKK
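incubation = readout 5 min after mixing, signal stable up to 60 min | system = S100A4 monomer protein | buffer or medium = HEPES pH 7.2 with CaCl2, KCl, NaCl, DTT, Triton | benchmarks = neutral control DMSO, positive control TFP | also added = fluorescent myosin IIA peptide, 5 nM | compound dosing = one concentration per compound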
Xi reactivation – X-chromosome reactivation activator | XiGFP mouse fibroblasts, % GFP-positive cells imaging, 3 d; cells co-treated with 5-aza-dC sensitizer; scaled so ellipticine positive control = 100% | activation, % at 7.58 µM | 0.055% of 360,000 active | AID 743238;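 active = mean normalized replicate activation at least 10% and every replicate at or above 10%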;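 note: 0% = median of on-plate neutral control wells and 100% = ellipticine 6 µM median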
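Material: SV40-immortalized XiGFP fibroblast cells, line 68-5-11 | Buffer or medium: DMEM containing 5-aza-dC | Dosing: One concentration, pinned | Times: 3 d treatment, 15 min room-temperature fixation | Controls: Ellipticine 6 µM positive control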
DENV2 CPE – protects cells from dengue virus 2 cytopathic effect; CPE inhibition, % at 9.99 µM; AID 651640; DENV2-infected cells, cytopathic effect rescue, plate reader; 1.7% of 350,000 active; in the data active = CPE inhibition above about 20%, passing the limit was not always enough; tested in BHK-21 cells;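 note: 0% = median of neutral control wells and 100% = median of positive control wells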
E-selectin induc – E-selectin induction on HUVECs; HUVEC E-selectin immunofluorescence imaging; normalized: neutral wells 0, TNF-alpha wells 100; 0.37% of 260,000 active; activation, % at 7.58 µM;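 active = mean E-selectin-positive cell signal at least 10% of the positive control, reached in at least 60% of replicates, without over 20% cell loss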
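Assay system: HUVEC, human umbilical vein endothelial cells / Amount: 3,000 HUVEC/well / Controls: TNF-alpha positive control, DMSO neutral control / Compound dosing: single concentration / Medium: EGM-2 over gelatin coat / Evaluation: percent E-selectin-positive cells / Signal: immunofluorescence imaging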
* marks the source's active call; other numbers are inactive results; x = no result shown.

SMILES | S100A4 MyoIIA | Xi reactivation | DENV2 CPE | E-selectin induc
CCC(=O)N1[C@H](C#N)[C@@H](c2ccccc2-c2ccccc2)[C@@H]1CO | -2.3 | 0.2 | 16.0 | -0.1
N#C[C@H]1[C@@H](c2ccccc2C2=CCCC2)[C@@H](CO)N1C(=O)C1CCC1 | -1.1 | 0.0 | 37.4* | -0.1
Cc1nc(CCNC(=O)CC2C(=O)NCCN2CC(C)C)nc2c1CCC2 (stereo not drawn) | -2.3 | 0.2 | 43.8* | 0.0
C[C@@H]1CN([C@H](C)CO)C(=O)c2cc(NC(=O)NC3CCCCC3)ccc2O[C@@H]1CN(C)C(=O)Nc1ccc(F)cc1 | 3.2 | 0.1 | 40.1* | -2.4
COc1cc2cc(CCCOC(=O)c3cc(OC)c(OC)c(OC)c3)oc(=O)c2cc1OC | -1.5 | 0.0 | -5.6 | -0.2
C[C@H]1CN([C@@H](C)CO)C(=O)c2cc(NC(=O)NC3CCCCC3)ccc2O[C@@H]1CN(C)C(=O)Nc1ccccc1 | 157.1* | -1.0 | -0.5 | -0.2
CCOc1ccc(S(=O)(=O)NC(C)C(=O)NCc2ccncc2)cc1 (stereo not drawn) | -2.6 | 0.0 | -5.3 | x
COc1ccccc1CN1C[C@H](C)[C@H](OC)CN(C)C(=O)c2ccc(NC(C)=O)cc2OC[C@H]1C | -19.6 | -0.2 | 43.3* | 0.0
Cc1ccc(S(=O)(=O)N(CC(=O)NCc2ccc(F)cc2)C(=O)N2CCN(C)CC2)cc1 | -0.9 | 0.1 | 31.0* | 0.0
CCCCNC(=S)NNC(=O)c1ccc2c(c1)OCO2 | 1.9 | 0.0 | 141.7* | x
COc1ccc(NC(=O)Nc2cccc3c2O[C@@H](CN(C)C(=O)NC2CCCCC2)[C@@H](C)CN([C@H](C)CO)C3=O)cc1 | -1.1 | -1.0 | 2.9 | 38.2*
COc1ccc(CNC(=O)Cn2ccc(N)nc2=O)cc1 | -1.9 | 0.2 | -1.7 | 38.8*
Cc1noc(C)c1NC(=O)N(C)C[C@@H]1Oc2ccc(NC(=O)Cc3ccccc3)cc2CC(=O)N([C@H](C)CO)C[C@H]1C | 20.0 | -0.1 | 6.2 | -0.1
CSc1ccc(-c2nc(CSCC(=O)N3CCOCC3)c(C)o2)cc1 | -0.6 | x | x | x
O=C(COC(=O)CN1C(=O)C2CCCCC2C1=O)Nc1ccc(S(=O)(=O)N2CCOCC2)cc1 (stereo not drawn) | -3.6 | 0.8 | -0.7 | 1.9
COCC1CCCCN1C(=O)c1ccc2oc(CCCc3ccccc3)nc2c1 (stereo not drawn) | -3.5 | 0.0 | -1.4 | -0.3
C[C@H]1CN([C@@H](C)CO)C(=O)Cc2cc(NC(=O)Nc3ccc(C(F)(F)F)cc3)ccc2O[C@@H]1CN(C)Cc1ccc(Oc2ccccc2)cc1 | x | 0.0 | -2.8 | 0.5
COCC(=O)Nc1ccc2c(c1)[C@@H]1C[C@@H](CC(=O)NCc3cc(F)ccc3F)O[C@H](CO)[C@@H]1O2 | x | -0.1 | -10.5 | -0.4
Cc1noc(C)c1S(=O)(=O)Nc1cccc2c1O[C@H](CN(C)S(=O)(=O)c1ccccc1)[C@H](C)CN([C@H](C)CO)C2=O | -15.6 | 0.3 | 54.3* | -0.1
N#Cc1cccc(-c2ccc3c(c2)[C@@H]2[C@@H](CCN2S(=O)(=O)c2ccccc2F)[C@H](CO)N3)c1 | -29.6 | -0.1 | -4.7 | -0.7
CCc1c(-c2ccc(Cl)cc2)ncn1Cc1cccc(-c2ccccc2)c1 | -0.8 | 0.1 | -5.9 | 1.4
CCOc1cc(/C=N/NC(=O)c2ccccn2)ccc1OC(=O)c1ccc(F)cc1 | -2.6 | 0.1 | -3.2 | x
O=C(CN(Cc1ccc(F)cc1)C(=O)CNS(=O)(=O)c1ccc(F)cc1)NCc1ccco1 | -2.9 | 0.4 | 0.9 | 30.1*
C[C@@H]1CCCCO[C@H](CN(C)S(=O)(=O)c2cccs2)[C@@H](C)CN([C@H](C)CO)C(=O)c2cc(NC(=O)CCCCCC(=O)Nc3ccccc3N)ccc2O1 | -25.9 | 0.2 | 23.9* | 0.0
C[C@@H]1CN([C@@H](C)CO)C(=O)Cc2cc(N(C)C)ccc2O[C@@H]1CN(C)Cc1ccc(C(F)(F)F)cc1 | 2.3 | 0.0 | 26.5* | -11.1
CCC(=O)N1[C@H](CO)[C@H]2c3ccccc3N(C(=O)c3ccccc3F)C[C@H]21 | -52.2 | 0.1 | 3.8 | 0.1
COC(=O)c1cc2ccsc2n1Cc1ccccc1F | 3.4 | 0.0 | 112.6* | x
c1ccc(-c2ccncc2)nc1 | -3.5 | -0.1 | 79.0* | -0.1

Source: PubChem BioAssay (Broad Institute)
